ChEMBL document CHEMBL4118255, “Synthesis and antibacterial evaluation of novel 11-O-aralkylcarbamoyl-3-O-descladinosylclarithromycin derivatives” (2018)
In brackets after ≈: the same amount, converted by molar mass.

How the values were obtained:
Assay type in all cases: functional
Staphylococcus aureus [1] = assay: Antibacterial activity against methicillin-resistant Staphylococcus aureus ATCC 43300 after 24 hrs by tube-dilution method; details: ATCC 43300, 24 h
Method in brief: (§1)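 MIC determined by the NCCLS-recommended standard broth microdilution method against erythromycin-resistant S. pneumoniae strains (A22072 mef, B1 erm, AB11 erm plus mef) and methicillin-resistant S. aureus ATCC43300.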

Escherichia coli = assay: Antibacterial activity against penicillin-susceptible Escherichia coli ATCC 25922 incubated for 24 hrs by […]; details: ATCC 25922, 24 h
Streptococcus pneumoniae [2] = assay: Antibacterial activity against erythromycin-resistant Streptococcus pneumoniae B1 harboring ermB gene after 24 hrs by tube-dilution method; details: B1, 24 h; method in brief: as §1
Pseudomonas aeruginosa = assay: Antibacterial activity against penicillin-susceptible Pseudomonas aeruginosa ATCC 27853 incubated for 24 hrs by […]; details: ATCC 27853, 24 h
Staphylococcus aureus [3] = assay: Potency index, ratio of clarithromycin MIC to compound MIC for methicillin-resistant Staphylococcus aureus ATCC 43300
Streptococcus pneumoniae [4] = assay: Antibacterial activity against erythromycin-resistant Streptococcus pneumoniae AB11 harboring ermB and mefA genes after 24 hrs by tube-dilution method; details: AB11, 24 h; method in brief: as §1
Bacillus subtilis = assay: Antibacterial activity against erythromycin-susceptible Bacillus subtilis ATCC 9372 after 24 hrs by tube-dilution method; details: ATCC 9372, 24 h
Method in brief: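 MIC by standard NCCLS broth microdilution. Reference macrolides clarithromycin and azithromycin run alongside.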

Streptococcus pyogenes [5] = assay: Antibacterial activity against erythromycin-susceptible Streptococcus pyogenes after 24 hrs […]
Streptococcus pneumoniae [6] = assay: Antibacterial activity against erythromycin-resistant Streptococcus pneumoniae A22072 harboring mefA gene after 24 hrs by […]; details: A22072, 24 h
Streptococcus pyogenes [7] = assay: Antibacterial activity against erythromycin-resistant Streptococcus pyogenes R1 after 24 hrs by tube-dilution method; details: R1, 24 h
Staphylococcus aureus [8] = assay: Potency index, ratio of azithromycin MIC to compound MIC for methicillin-resistant Staphylococcus aureus ATCC 43300
Staphylococcus aureus [9] = assay: Antibacterial activity against erythromycin-susceptible Staphylococcus aureus ATCC 25923 after 24 hrs by […]; details: ATCC 25923, 24 h
Streptococcus pneumoniae [10] = assay: Potency index, ratio of clarithromycin MIC to compound MIC for erythromycin-resistant Streptococcus pneumoniae A22072 harboring mefA gene
Streptococcus pneumoniae [11] = assay: Potency index, ratio of azithromycin MIC to compound MIC for erythromycin-resistant Streptococcus pneumoniae A22072 harboring mefA gene

Compound | MIC (Staphylococcus aureus [1]) | MIC (Escherichia coli) | MIC (Streptococcus pneumoniae [2]) | MIC (Pseudomonas aeruginosa) | Ratio (Staphylococcus aureus [3]) | MIC (Streptococcus pneumoniae [4]) | MIC (Bacillus subtilis) | MIC (Streptococcus pyogenes [5]) | MIC (Streptococcus pneumoniae [6]) | MIC (Streptococcus pyogenes [7]) | Ratio (Staphylococcus aureus [8]) | MIC (Staphylococcus aureus [9]) | Ratio (Streptococcus pneumoniae [10]) | Ratio (Streptococcus pneumoniae [11])
CC[C@H]1OC(=O)[C@H](C)[C@@H](OC(=O)Cc2cccnc2)[C@H](C)[C@@H](O[C@@H]2O[C@H](C)C[C@H](N(C)C)[C@H]2O)[C@](C)(OC)C[C@@H](C)C(=O)[C@H](C)[C@@H](OC(=O)NCCNC(=O)/C=C/c2ccco2)[C@]1(C)O | 32 µg/mL (≈ 35 µM) | 128 µg/mL (≈ 140 µM) | 64 µg/mL (≈ 69.9 µM) | > 128 µg/mL | 4 | 16 µg/mL (≈ 17.5 µM) | 8 µg/mL (≈ 8.74 µM) | 0.125 µg/mL (≈ 0.137 µM) | 1 µg/mL (≈ 1.09 µM) | > 128 µg/mL | 4 | 16 µg/mL (≈ 17.5 µM) | – | –
CC[C@H]1OC(=O)[C@H](C)C(=O)[C@H](C)[C@@H](O[C@@H]2O[C@H](C)C[C@H](N(C)C)[C@H]2O)[C@](C)(OC)C[C@@H](C)C(=O)[C@H](C)[C@@H](OC(=O)NCCNC(=O)C#Cc2ccc(Cl)cc2)[C@]1(C)O | 64 µg/mL (≈ 76.5 µM) | > 128 µg/mL | 128 µg/mL (≈ 153 µM) | > 128 µg/mL | – | 64 µg/mL (≈ 76.5 µM) | 2 µg/mL (≈ 2.39 µM) | 1 µg/mL (≈ 1.2 µM) | 2 µg/mL (≈ 2.39 µM) | 128 µg/mL (≈ 153 µM) | – | 8 µg/mL (≈ 9.56 µM) | – | –
CC[C@H]1OC(=O)[C@H](C)C(=O)[C@H](C)[C@@H](O[C@@H]2O[C@H](C)C[C@H](N(C)C)[C@H]2O)[C@](C)(OC)C[C@@H](C)C(=O)[C@H](C)[C@@H](OC(=O)NCCNC(=O)C#Cc2ccc(Cl)cc2Cl)[C@]1(C)O | 128 µg/mL (≈ 147 µM) | > 128 µg/mL | 128 µg/mL (≈ 147 µM) | > 128 µg/mL | – | 128 µg/mL (≈ 147 µM) | 1 µg/mL (≈ 1.15 µM) | 1 µg/mL (≈ 1.15 µM) | 2 µg/mL (≈ 2.3 µM) | 128 µg/mL (≈ 147 µM) | – | 16 µg/mL (≈ 18.4 µM) | – | –
CC[C@H]1OC(=O)[C@H](C)[C@@H](O[C@H]2C[C@@](C)(OC)[C@@H](O)[C@H](C)O2)[C@H](C)[C@@H](O[C@@H]2O[C@H](C)C[C@H](N(C)C)[C@H]2O)[C@](C)(O)C[C@@H](C)CN(C)[C@H](C)[C@@H](O)[C@]1(C)O [AZITHROMYCIN] | > 128 µg/mL | 16 µg/mL (≈ 21.4 µM) | > 128 µg/mL | 16 µg/mL (≈ 21.4 µM) | – | > 128 µg/mL | 0.25 µg/mL (≈ 0.334 µM) | 0.03 µg/mL (≈ 0.0401 µM) | 4 µg/mL (≈ 5.34 µM) | > 128 µg/mL | – | 0.25 µg/mL (≈ 0.334 µM) | – | –
CC[C@H]1OC(=O)[C@H](C)[C@@H](O[C@H]2C[C@@](C)(OC)[C@@H](O)[C@H](C)O2)[C@H](C)[C@@H](O[C@@H]2O[C@H](C)C[C@H](N(C)C)[C@H]2O)[C@](C)(OC)C[C@@H](C)C(=O)[C@H](C)[C@@H](O)[C@]1(C)O [CLARITHROMYCIN] | > 128 µg/mL | 64 µg/mL (≈ 85.6 µM) | > 128 µg/mL | 64 µg/mL (≈ 85.6 µM) | – | 128 µg/mL (≈ 171 µM) | 0.25 µg/mL (≈ 0.334 µM) | 0.03 µg/mL (≈ 0.0401 µM) | 2 µg/mL (≈ 2.67 µM) | > 128 µg/mL | – | 0.25 µg/mL (≈ 0.334 µM) | – | –
CC[C@H]1OC(=O)[C@H](C)C(=O)[C@H](C)[C@@H](O[C@@H]2O[C@H](C)C[C@H](N(C)C)[C@H]2O)[C@](C)(OC)C[C@@H](C)C(=O)[C@H](C)[C@@H](OC(=O)NCCNC(=O)C#Cc2ccc(C)cc2)[C@]1(C)O | 128 µg/mL (≈ 157 µM) | > 128 µg/mL | 128 µg/mL (≈ 157 µM) | 128 µg/mL (≈ 157 µM) | – | 64 µg/mL (≈ 78.4 µM) | 1 µg/mL (≈ 1.23 µM) | 0.25 µg/mL (≈ 0.306 µM) | 0.5 µg/mL (≈ 0.613 µM) | > 128 µg/mL | – | 8 µg/mL (≈ 9.8 µM) | 4 | 8
CC[C@H]1OC(=O)[C@H](C)[C@@H](OC(=O)Cc2cccnc2)[C@H](C)[C@@H](O[C@@H]2O[C@H](C)C[C@H](N(C)C)[C@H]2O)[C@](C)(OC)C[C@@H](C)C(=O)/C(C)=C/[C@]1(C)O | 128 µg/mL (≈ 185 µM) | 128 µg/mL (≈ 185 µM) | 32 µg/mL (≈ 46.3 µM) | 128 µg/mL (≈ 185 µM) | – | 16 µg/mL (≈ 23.2 µM) | 1 µg/mL (≈ 1.45 µM) | 0.25 µg/mL (≈ 0.362 µM) | 1 µg/mL (≈ 1.45 µM) | 128 µg/mL (≈ 185 µM) | – | 1 µg/mL (≈ 1.45 µM) | – | –
CC[C@H]1OC(=O)[C@H](C)C(=O)[C@H](C)[C@@H](O[C@@H]2O[C@H](C)C[C@H](N(C)C)[C@H]2O)[C@](C)(OC)C[C@@H](C)C(=O)[C@H](C)[C@@H](OC(=O)NCCNC(=O)C#Cc2ccccc2)[C@]1(C)O | 128 µg/mL (≈ 160 µM) | > 128 µg/mL | 128 µg/mL (≈ 160 µM) | > 128 µg/mL | – | 128 µg/mL (≈ 160 µM) | 4 µg/mL (≈ 4.99 µM) | 2 µg/mL (≈ 2.49 µM) | 4 µg/mL (≈ 4.99 µM) | > 128 µg/mL | – | 32 µg/mL (≈ 39.9 µM) | – | –
